Data reported in ChEMBL document CHEMBL1914327, “Unichiral 2-(2'-pyrrolidinyl)-1,4-benzodioxanes: the 2R,2'S diastereomer of the N-methyl-7-hydroxy analogue is a potent α4β2- and α6β2-nicotinic acetylcholine receptor partial agonist” (J Med Chem, 2011).
Calls of active or inactive are those of the source. The rule behind the calls is not given here.

What was measured:
[1] = target: Neuronal acetylcholine receptor subunit alpha-7 (Rattus norvegicus, UniProt Q05941); experiment: Displacement of [125I]alpha-bungarotoxin from alpha7 nAChR in Sprague-Dawley rat cerebral cortex […]; format: tissue-based
[2] = target: T1, Neuronal acetylcholine receptor; alpha4/beta2 (Rattus norvegicus, UniProt P09483+P12390); experiment: Displacement of [3H]epibatidine from alpha4beta2 nAChR in Sprague-Dawley rat cerebral cortex by beta counting; format: tissue-based
Summary of the method: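 Sprague-Dawley rat cortical membranes in Tris buffer pH 7 with protease inhibitors. Membranes first blocked with 1 μM α-bungarotoxin. Compound (10 pM to 10 mM) preincubated 30 min at rt, then 0.1 nM [3H]epibatidine (final) added overnight at 4 °C. Nonspecific binding defined with 100 nM unlabeled epibatidine. Filtered and beta counted. Ki from three independent experiments fitted by LIGAND.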

[3] = target: T1, Neuronal acetylcholine receptor; alpha4/beta2; experiment: Agonist activity at rat alpha4beta2 nAChR assessed as [3H]dopamine release by beta counting; format: functional
Summary of the method: (§1)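 Rat striatal slices (150 μm) were preloaded for 30 min with 100 nM [3H]DA in Krebs buffer containing 10 μM pargyline, then washed with pargyline plus 0.5 μM nomifensine. Slices were exposed to agonist for 5 min at 37 °C. […] EC50/Emax came from nonlinear regression; six replicates, ≥3 experiments.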

[4] = target: T2, Neuronal acetylcholine receptor; alpha4/beta2 (Rattus norvegicus) (UniProt P09483+P12390); experiment: Agonist activity at rat alpha4beta2 nAChR assessed as [3H]dopamine release from rat striatum by beta counting relative to 10 uM nicotine; format: functional; summary of the method: as §1
[5] = target: T3, Neuronal acetylcholine receptor subunit alpha-6/beta-3 (Rattus norvegicus) (UniProt P12391+P43143); experiment: Agonist activity at rat alpha6beta2 nAChR assessed as [3H]dopamine release from rat striatum by beta counting relative to 10 uM nicotine; format: functional
HEK293 = experiment: Selectivity ratio of Ki for human alpha3beta4 nAChR expressed in human HEK293 cells to Ki for alpha4beta2 nAChR in rat cerebral cortex; format: cell-based
[6] = target: Neuronal acetylcholine receptor; alpha3/beta4 (Homo sapiens, UniProt P30926+P32297); experiment: Displacement of [3H]epibatidine from human alpha3beta4 nAChR expressed in human HEK293 cells by scintillation counting; format: cell-based
Summary of the method: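 Membranes from HEK293 cells transiently transfected with α3 and β4 cDNAs (harvested at 48 h). Compound was preincubated for 5 min, then 0.25 nM [3H]epibatidine was added overnight at 4 °C in Tris buffer (pH 7) with BSA and no Tween. Nonspecific binding used 100 nM epibatidine. Ki was fitted from three experiments in triplicate.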

[7] = target: Neuronal acetylcholine receptor; alpha3/beta4 (Rattus norvegicus, UniProt P04757+P12392); experiment: Partial agonist activity at rat alpha3beta4 nAChR assessed as [3H]noradrenaline release from rat […] by beta counting; format: functional
[8] = target: T2, Neuronal acetylcholine receptor; alpha4/beta2 (Rattus norvegicus); experiment: Partial agonist activity at Nicotinic acetylcholine alpha4beta2 receptor in rat striatum assessed as [3H]dopamine release by beta counting relative to nicotine; format: functional, tissue-based; summary of the method: as §1
[9] = target: T3, Neuronal acetylcholine receptor subunit alpha-6/beta-3 (Rattus norvegicus); experiment: Partial agonist activity at alpha6beta2 nAChR in rat striatum assessed as decrease in [3H]dopamine release by beta counting in the presence of antagonist alphaconotoxin MII; format: functional, tissue-based
Rattus norvegicus = organism: Rattus norvegicus; experiment: Selectivity ratio of Ki for alpha7 nAChR in Sprague-Dawley rat cerebral cortex to Ki for alpha4beta2 nAChR in Sprague-Dawley rat cerebral cortex; format: tissue-based
Summary of the method: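 Sprague-Dawley rat cortical membranes, with compound (10 pM–10 mM) preincubated 30 min at rt. α4β2 assay: membranes pretreated with 1 μM α-bungarotoxin, then 0.1 nM [3H]epibatidine overnight at 4 °C. α7 assay: 1 nM [125I]α-bungarotoxin overnight at rt. Ki values were from LIGAND fits of three experiments, and the ratio was taken from these Ki values.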

[10] = target: T1, Neuronal acetylcholine receptor; alpha4/beta2; experiment: Partial agonist activity at Nicotinic acetylcholine alpha4beta2 receptor in rat striatum assessed as [3H]dopamine release by beta counting; format: functional, tissue-based
Summary of the method: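 Rat striatal slices (150 μm) were preloaded for 30 min with 100 nM [3H]DA in Krebs buffer containing 10 μM pargyline, then washed with pargyline plus 0.5 μM nomifensine. Slices were exposed to agonist for 5 min at 37 °C.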

T1 sequence (P09483 whole entry): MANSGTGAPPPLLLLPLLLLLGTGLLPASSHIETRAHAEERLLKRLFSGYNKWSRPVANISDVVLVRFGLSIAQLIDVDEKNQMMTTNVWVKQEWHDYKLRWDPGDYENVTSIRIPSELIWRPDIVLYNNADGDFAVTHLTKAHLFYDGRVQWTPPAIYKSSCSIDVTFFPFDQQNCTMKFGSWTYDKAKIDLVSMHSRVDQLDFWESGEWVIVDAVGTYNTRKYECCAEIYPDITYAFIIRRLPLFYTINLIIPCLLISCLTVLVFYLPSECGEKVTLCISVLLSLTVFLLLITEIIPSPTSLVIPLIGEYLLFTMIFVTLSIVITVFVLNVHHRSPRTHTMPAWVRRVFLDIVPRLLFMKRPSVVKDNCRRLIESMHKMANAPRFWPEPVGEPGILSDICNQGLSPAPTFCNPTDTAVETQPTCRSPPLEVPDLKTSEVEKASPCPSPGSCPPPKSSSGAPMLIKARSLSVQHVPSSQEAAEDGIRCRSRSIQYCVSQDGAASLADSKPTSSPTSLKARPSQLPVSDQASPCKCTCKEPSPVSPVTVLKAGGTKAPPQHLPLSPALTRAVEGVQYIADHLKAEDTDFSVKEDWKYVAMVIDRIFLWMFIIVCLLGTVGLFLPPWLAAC
T1 sequence (P12390 whole entry): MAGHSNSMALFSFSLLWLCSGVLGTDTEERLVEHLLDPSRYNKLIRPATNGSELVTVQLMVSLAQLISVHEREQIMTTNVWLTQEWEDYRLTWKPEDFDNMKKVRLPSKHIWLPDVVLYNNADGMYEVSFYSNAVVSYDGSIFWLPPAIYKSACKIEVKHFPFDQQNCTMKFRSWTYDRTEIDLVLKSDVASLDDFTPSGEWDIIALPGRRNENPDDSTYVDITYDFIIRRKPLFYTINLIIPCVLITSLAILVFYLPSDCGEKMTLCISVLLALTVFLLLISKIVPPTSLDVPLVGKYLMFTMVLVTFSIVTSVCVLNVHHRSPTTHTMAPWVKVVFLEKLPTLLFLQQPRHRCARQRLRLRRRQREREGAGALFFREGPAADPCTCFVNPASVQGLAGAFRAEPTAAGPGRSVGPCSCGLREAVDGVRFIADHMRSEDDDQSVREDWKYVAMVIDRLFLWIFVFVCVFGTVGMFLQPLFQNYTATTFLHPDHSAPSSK
Chain of Neuronal acetylcholine receptor subunit alpha-7 (Q05941 whole entry): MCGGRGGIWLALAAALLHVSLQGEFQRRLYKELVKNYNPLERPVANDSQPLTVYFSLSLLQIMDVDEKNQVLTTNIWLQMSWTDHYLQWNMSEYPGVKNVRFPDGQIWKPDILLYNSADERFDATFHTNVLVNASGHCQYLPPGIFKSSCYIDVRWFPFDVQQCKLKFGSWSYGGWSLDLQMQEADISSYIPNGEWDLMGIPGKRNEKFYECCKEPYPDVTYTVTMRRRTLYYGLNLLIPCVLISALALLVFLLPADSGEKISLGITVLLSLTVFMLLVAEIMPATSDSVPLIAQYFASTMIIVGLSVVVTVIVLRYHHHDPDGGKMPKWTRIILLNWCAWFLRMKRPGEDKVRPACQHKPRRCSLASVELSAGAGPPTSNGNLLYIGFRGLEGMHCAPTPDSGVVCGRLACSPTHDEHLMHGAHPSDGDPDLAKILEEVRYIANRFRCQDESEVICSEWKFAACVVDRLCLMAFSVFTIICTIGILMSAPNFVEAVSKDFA
Chain of Neuronal acetylcholine receptor; alpha3/beta4 (Homo sapiens, UniProt P30926+P32297) (P30926 whole entry): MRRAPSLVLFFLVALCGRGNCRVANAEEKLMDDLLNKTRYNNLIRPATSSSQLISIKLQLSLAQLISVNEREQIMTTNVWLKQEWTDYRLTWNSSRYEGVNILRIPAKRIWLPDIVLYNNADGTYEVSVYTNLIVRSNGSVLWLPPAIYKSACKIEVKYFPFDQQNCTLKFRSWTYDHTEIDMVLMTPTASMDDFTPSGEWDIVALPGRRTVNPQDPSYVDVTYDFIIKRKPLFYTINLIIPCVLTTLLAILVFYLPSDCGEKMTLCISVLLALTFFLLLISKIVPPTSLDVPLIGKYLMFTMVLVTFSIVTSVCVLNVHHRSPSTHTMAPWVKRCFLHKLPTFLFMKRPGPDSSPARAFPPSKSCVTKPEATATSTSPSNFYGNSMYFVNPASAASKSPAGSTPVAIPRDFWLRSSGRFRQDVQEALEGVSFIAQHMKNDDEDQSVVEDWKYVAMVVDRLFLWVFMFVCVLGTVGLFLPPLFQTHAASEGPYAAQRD
Chain of Neuronal acetylcholine receptor; alpha3/beta4 (Homo sapiens, UniProt P30926+P32297) (P32297 whole entry): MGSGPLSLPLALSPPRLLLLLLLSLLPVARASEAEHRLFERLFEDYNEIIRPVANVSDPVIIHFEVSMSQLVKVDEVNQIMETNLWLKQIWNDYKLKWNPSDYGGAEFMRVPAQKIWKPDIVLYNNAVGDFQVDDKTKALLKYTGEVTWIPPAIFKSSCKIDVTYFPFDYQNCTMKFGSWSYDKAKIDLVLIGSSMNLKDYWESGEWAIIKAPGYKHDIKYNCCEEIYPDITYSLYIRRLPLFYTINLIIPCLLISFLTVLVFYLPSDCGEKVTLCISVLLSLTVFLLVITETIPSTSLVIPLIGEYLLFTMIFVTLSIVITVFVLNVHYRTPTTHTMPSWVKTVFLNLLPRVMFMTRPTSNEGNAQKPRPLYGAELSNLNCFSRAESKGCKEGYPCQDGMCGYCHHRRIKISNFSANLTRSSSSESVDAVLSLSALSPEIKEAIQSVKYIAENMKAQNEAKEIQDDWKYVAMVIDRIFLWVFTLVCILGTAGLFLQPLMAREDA
Chain of Neuronal acetylcholine receptor; alpha3/beta4 (Rattus norvegicus, UniProt P04757+P12392) (P04757 whole entry): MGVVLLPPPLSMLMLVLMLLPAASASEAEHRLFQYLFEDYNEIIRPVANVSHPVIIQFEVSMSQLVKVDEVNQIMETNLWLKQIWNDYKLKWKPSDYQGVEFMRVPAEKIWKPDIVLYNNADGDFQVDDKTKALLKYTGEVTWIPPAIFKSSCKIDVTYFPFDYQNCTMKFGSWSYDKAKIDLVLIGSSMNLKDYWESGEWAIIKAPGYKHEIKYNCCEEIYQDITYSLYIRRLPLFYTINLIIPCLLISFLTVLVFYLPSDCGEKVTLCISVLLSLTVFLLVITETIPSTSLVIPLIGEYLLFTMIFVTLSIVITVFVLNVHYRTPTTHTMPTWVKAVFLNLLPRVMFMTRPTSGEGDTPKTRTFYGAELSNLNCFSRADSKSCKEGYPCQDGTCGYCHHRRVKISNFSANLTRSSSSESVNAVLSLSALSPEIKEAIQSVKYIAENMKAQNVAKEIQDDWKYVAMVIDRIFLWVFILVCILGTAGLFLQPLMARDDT
Chain of Neuronal acetylcholine receptor; alpha3/beta4 (Rattus norvegicus, UniProt P04757+P12392) (P12392 whole entry): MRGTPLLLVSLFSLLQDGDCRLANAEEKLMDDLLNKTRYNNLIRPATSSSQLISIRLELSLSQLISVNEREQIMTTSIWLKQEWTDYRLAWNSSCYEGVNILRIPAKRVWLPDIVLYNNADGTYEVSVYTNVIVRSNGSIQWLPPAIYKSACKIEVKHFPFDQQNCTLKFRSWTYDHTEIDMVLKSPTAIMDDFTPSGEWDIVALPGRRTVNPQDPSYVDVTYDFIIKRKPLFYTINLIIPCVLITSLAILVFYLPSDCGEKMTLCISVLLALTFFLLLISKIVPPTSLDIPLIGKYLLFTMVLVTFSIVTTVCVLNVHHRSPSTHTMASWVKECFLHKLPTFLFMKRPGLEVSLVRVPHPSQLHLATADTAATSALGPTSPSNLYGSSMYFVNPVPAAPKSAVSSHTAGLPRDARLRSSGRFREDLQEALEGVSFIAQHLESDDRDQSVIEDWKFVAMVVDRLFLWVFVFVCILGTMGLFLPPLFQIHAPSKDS

SMILES	Ki [1] [µM]	Ki [2] [µM]	further results
Cc1ccc2c(c1)O[C@H]([C@@H]1CCCN1C)CO2	126	42	–
c1cnc2cc3c(cc2n1)[C@@H]1CNC[C@H]3C1 [VARENICLINE]	–	–	EC50 [3]: 0.046 µM; Efficacy [4]: 49%; Efficacy [5]: 49%
CN1CCC[C@H]1[C@H]1COc2ccc(Br)cc2O1	22	3	Kd [1]: 0.0003 µM; Kd [2]: 0.036 nM
CC(=O)c1ccc2c(c1)O[C@H]([C@@H]1CCCN1C)CO2 (racemic)	110	97	–
CN1CCC[C@H]1[C@@H]1COc2ccc(O)cc2O1	0.427	0.012	Ratio Ki (HEK293): 26; Ki [6]: 0.31 µM; EC50 [7]: 17.6 µM; Efficacy [8]: 51%; Activity [9]: inactive; Ratio Ki (Rattus norvegicus): 35; EC50 [10]: 0.082 µM
Oc1ccc2c(c1)O[C@@H]([C@H]1CCCN1)CO2	35	18	–
Cc1ccc2c(c1)O[C@@H]([C@@H]1CCCN1C)CO2	64	5.7	–
Oc1ccc2c(c1)O[C@H]([C@@H]1CCCN1)CO2	33	9	–
CN1CCC[C@H]1[C@H]1COc2ccc(-c3ccccc3)cc2O1	51	3.1	–
CN1CCC[C@H]1[C@@H]1COc2ccc(Br)cc2O1	22	8.1	–
CC(=O)c1ccc2c(c1)O[C@@H]([C@@H]1CCCN1C)CO2	30	11.7	–
CN1CCC[C@@H]1[C@H]1COc2ccc(O)cc2O1	4.5	3.5	–
CC(C)Oc1ccc2c(c1)O[C@@H]([C@@H]1CCCN1C)CO2	43	3.2	–
CN1CCC[C@@H]1[C@@H]1COc2ccc(O)cc2O1	1.3	3	–
CN1CCC[C@H]1[C@@H]1COc2ccc(CO)cc2O1	60	51	–
CN1CCC[C@H]1[C@H]1COc2ccc(O)cc2O1	20	0.421	Ratio Ki (Rattus norvegicus): 47
CN1CCC[C@H]1[C@H]1COc2ccc(CO)cc2O1	12	9.5	–
Oc1ccc2c(c1)O[C@H]([C@H]1CCCN1)CO2	3	1.3	–
CC(C)Oc1ccc2c(c1)O[C@H]([C@@H]1CCCN1C)CO2	6.1	9.3	–
COc1ccc2c(c1)O[C@H]([C@@H]1CCCN1C)CO2	32	17	–
CN1CCC[C@H]1[C@@H]1COc2ccc(-c3ccccc3)cc2O1	36	35	–
COc1ccc2c(c1)O[C@@H]([C@@H]1CCCN1C)CO2	26	4.2	–
Oc1ccc2c(c1)O[C@@H]([C@@H]1CCCN1)CO2	53	1.2	–
